pIC50: −log10 of the molar value. Where “and” joins values, the source holds several entries; their conditions need not be identical. Identical values can stand only once. Calls of active or inactive are those of the source.
These compounds were tested on L1210 (assay: Inhibition of growth of murine leukemia (L1210) cells.). Conditions: Mus musculus.
Assay type: functional, cell-based
Summary of the method: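 Murine leukemia L1210 cells grown in culture with drug for 40 h; IC50 taken as the concentration (nM) giving 50% growth inhibition.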

pIC50 | SMILES
5.97 | CN(C)CCCCNC(=O)c1cccc2c1nc(-c1ccccc1)c1ccccc12.Cl.Cl
5.48 | CN(C)CCCCNC(=O)c1cccc2c1ncc1ccccc12.Cl
5.65 | CN(C)CCNC(=O)c1cccc2c1nc(-c1ccc(I)cc1)c1ccccc12.Cl.Cl
6.00 | CN(C)CCNC(=O)c1cccc2c1nc(-c1ccc(Br)cc1)c1ccccc12
6.43 | Br.Br.CN(C)CCNC(=O)c1cccc2c1nc(-c1ccc(O)cc1)c1ccccc12.Cl.Cl
6.46 | CN(C)CCNC(=O)c1cccc2c1nc(-c1ccc(NS(C)(=O)=O)cc1)c1ccccc12.Cl.Cl

SMILES | pIC50
CN(C)CCNC(=O)c1cccc2c1nc(-c1ccc(N)cc1)c1ccccc12 | 6.89
CN(C)CCCNC(=O)c1cccc2c1nc(-c1ccccc1)c1ccccc12.Cl.Cl | 5.95
CN(C)CCNC(=O)c1cccc2c1nc(-c1cccnc1)c1ccccc12.Cl.Cl.Cl | 7.89
CN(C)CCNC(=O)c1cccc2c1nc(-c1ccc(F)cc1)c1ccccc12.Cl.Cl | 7.37
CN(C)CCNC(=O)c1cccc2c1nc(-c1ccccn1)c1ccccc12.Cl | 6.14

What follows are compounds tested on Lewis lung carcinoma cell line (assay: OD administered intraperitoneally to mice infected with Lewis lung carcinoma cells(LL) in vivo). Conditions: not given.
Assay type: functional, Mus musculus

SMILES | OD [mg/kg/day]
CN(C)CCNC(=O)c1cccc2c1nc(-c1ccc(NS(C)(=O)=O)cc1)c1ccccc12.Cl.Cl | 20

The compounds below were run on Lewis lung carcinoma cell line (assay: Optimal dose administered intraperitoneally to mice infected with Lewis lung carcinoma cells(LL) in vivo). Conditions: not given.
Assay type: functional, Mus musculus

SMILES | OD [mg/kg/day]
CN(C)CCCCNC(=O)c1cccc2c1nc(-c1ccccc1)c1ccccc12.Cl.Cl | 45
CN(C)CCNC(=O)c1cccc2c1nc(-c1ccc(I)cc1)c1ccccc12.Cl.Cl | 65
CN(C)CCCNC(=O)c1cccc2c1nc(-c1ccccc1)c1ccccc12.Cl.Cl | 65
Br.Br.CN(C)CCNC(=O)c1cccc2c1nc(-c1ccc(O)cc1)c1ccccc12.Cl.Cl | 65
CN(C)CCNC(=O)c1cccc2c1nc(-c1cccnc1)c1ccccc12.Cl.Cl.Cl | 65
CN(C)CCNC(=O)c1cccc2c1nc(-c1ccc(F)cc1)c1ccccc12.Cl.Cl | 45
CN(C)CCNC(=O)c1cccc2c1nc(-c1ccccn1)c1ccccc12.Cl | 65

These compounds were tested on Lewis lung carcinoma cell line (assay: Optimal dose administered intraperitoneally to mice infected with Lewis lung carcinoma cells(LL) in vivo.). Conditions: not given.
Assay type: functional, Mus musculus

SMILES | OD [mg/kg/day]
CN(C)CCNC(=O)c1cccc2c1nc(-c1ccc(N)cc1)c1ccccc12 | 45
CN(C)CCNC(=O)c1cccc2c1nc(-c1ccc(Br)cc1)c1ccccc12 | 45

What follows are compounds tested on Lewis lung carcinoma cell line (assay: The percentage increase in lifespan of compound with Lewis lung carcinoma tumor bearing controls when treated at OD). Conditions: not given.
Assay type: functional, Mus musculus
Summary of the method: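 Lewis lung carcinoma: 10^6 cells inoculated intravenously. ILSmax is the percentage increase in lifespan over tumor-bearing controls at the optimal dose (mg/kg per day). Groups of six; long-term survivors counted at 60 days; values above 40% considered significant.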

SMILES | ILSmax [%]
CN(C)CCNC(=O)c1cccc2c1nc(-c1cccnc1)c1ccccc12.Cl.Cl.Cl | 93
CN(C)CCNC(=O)c1cccc2c1nc(-c1ccc(F)cc1)c1ccccc12.Cl.Cl | 45

The compounds below were run on P388 (assay: The percentage increase in lifespan of compound with P388 tumor bearing controls when treated at optimal dose). Conditions: not given.
Assay type: functional, Mus musculus
Summary of the method: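 P388 leukemia: 10^6 cells inoculated intraperitoneally. ILSmax is the percentage lifespan increase over tumor-bearing controls at the optimal dose (mg/kg per day). Groups of six; long-term survivors counted at 50 days; values above 20% considered significant.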

SMILES | ILSmax [%]
CN(C)CCNC(=O)c1cccc2c1nc(-c1ccc(N)cc1)c1ccccc12 | 27
CN(C)CCCNC(=O)c1cccc2c1nc(-c1ccccc1)c1ccccc12.Cl.Cl | 24
CN(C)CCNC(=O)c1cccc2c1nc(-c1cccnc1)c1ccccc12.Cl.Cl.Cl | 104
CN(C)CCNC(=O)c1cccc2c1nc(-c1ccc(F)cc1)c1ccccc12.Cl.Cl | 63
CN(C)CCNC(=O)c1cccc2c1nc(-c1ccccn1)c1ccccc12.Cl | 20

The compounds below were run on P388 (assay: The percentage increase in lifespan of compound with P388 tumor bearing controls when treated at optimal dose; Not active). Conditions: Mus musculus.
Assay type: functional
Summary of the method: (§1)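 Mice inoculated intraperitoneally with 10^6 P388 leukemia cells. Drug given i.p. as a solution in 0.1 mL 30% v/v ethanol/water on days 1, 5 and 9. Optimal dose in mg/kg per day. ILS is the percent increase in lifespan over untreated tumor-bearing controls at that dose; above 20% counted significant. Long-term survival judged at 50 days, groups of six.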

SMILES | ILS max | ILSmax
CN(C)CCCCNC(=O)c1cccc2c1nc(-c1ccccc1)c1ccccc12.Cl.Cl | inactive | –
CN(C)CCNC(=O)c1cccc2c1nc(-c1ccc(I)cc1)c1ccccc12.Cl.Cl | – | inactive
CN(C)CCNC(=O)c1cccc2c1nc(-c1ccc(Br)cc1)c1ccccc12 | inactive | –
Br.Br.CN(C)CCNC(=O)c1cccc2c1nc(-c1ccc(O)cc1)c1ccccc12.Cl.Cl | inactive | –
CN(C)CCNC(=O)c1cccc2c1nc(-c1ccc(NS(C)(=O)=O)cc1)c1ccccc12.Cl.Cl | – | inactive

These compounds were tested on P388 (assay: Optimal dose following i.p. administration on days 1,5 and 9 after inoculation of 10e6 P388 leukemia cells to mice.). Conditions: not given.
Assay type: functional, Mus musculus
Summary of the method: as §1

SMILES | OD [mg/kg/day]
CN(C)CCNC(=O)c1cccc2c1nc(-c1ccc(I)cc1)c1ccccc12.Cl.Cl | 65
CN(C)CCCNC(=O)c1cccc2c1nc(-c1ccccc1)c1ccccc12.Cl.Cl | 45
CN(C)CCNC(=O)c1cccc2c1nc(-c1ccc(Br)cc1)c1ccccc12 | 65
Br.Br.CN(C)CCNC(=O)c1cccc2c1nc(-c1ccc(O)cc1)c1ccccc12.Cl.Cl | 65
CN(C)CCNC(=O)c1cccc2c1nc(-c1cccnc1)c1ccccc12.Cl.Cl.Cl | 45
CN(C)CCNC(=O)c1cccc2c1nc(-c1ccc(NS(C)(=O)=O)cc1)c1ccccc12.Cl.Cl | 30
CN(C)CCNC(=O)c1cccc2c1nc(-c1ccc(F)cc1)c1ccccc12.Cl.Cl | 20
CN(C)CCNC(=O)c1cccc2c1nc(-c1ccccn1)c1ccccc12.Cl | 65

What follows are compounds tested on P388 (assay: Optimal dose administered intraperitoneally on days 1,5 and 9 after intraperitoneal inoculation of 10e6 P388 leukemia cells in vivo.). Conditions: not given.
Assay type: functional, Mus musculus
Summary of the method: as §1

SMILES | OD [mg/kg/day]
CN(C)CCCCNC(=O)c1cccc2c1nc(-c1ccccc1)c1ccccc12.Cl.Cl | 65
CN(C)CCCCNC(=O)c1cccc2c1ncc1ccccc12.Cl | 100
CN(C)CCNC(=O)c1cccc2c1nc(-c1ccc(N)cc1)c1ccccc12 | 30

What follows are compounds tested on Lewis lung carcinoma cell line (assay: The percentage increase in lifespan of compound with Lewis lung carcinoma tumor bearing controls when treated at OD; Not active). Conditions: Mus musculus.
Assay type: functional, cell-based

SMILES | ILSmax | ILS max
CN(C)CCCCNC(=O)c1cccc2c1nc(-c1ccccc1)c1ccccc12.Cl.Cl | inactive | –
CN(C)CCNC(=O)c1cccc2c1nc(-c1ccc(I)cc1)c1ccccc12.Cl.Cl | inactive | –
CN(C)CCNC(=O)c1cccc2c1nc(-c1ccc(N)cc1)c1ccccc12 | inactive | –
CN(C)CCCNC(=O)c1cccc2c1nc(-c1ccccc1)c1ccccc12.Cl.Cl | inactive | –
CN(C)CCNC(=O)c1cccc2c1nc(-c1ccc(Br)cc1)c1ccccc12 | inactive | –
Br.Br.CN(C)CCNC(=O)c1cccc2c1nc(-c1ccc(O)cc1)c1ccccc12.Cl.Cl | – | inactive
CN(C)CCNC(=O)c1cccc2c1nc(-c1ccc(NS(C)(=O)=O)cc1)c1ccccc12.Cl.Cl | inactive | –

These compounds were tested on poly[d(A-T)] and poly[d(G-C)] (assay: Binding constant for poly[d(A-T)] and poly[d(G-C)] by ethidium bromide displacement). Conditions: not given.

Log K | SMILES
6.59 and 6.4 | CN(C)CCCCNC(=O)c1cccc2c1nc(-c1ccccc1)c1ccccc12.Cl.Cl
5.64 and 5.28 | CN(C)CCCCNC(=O)c1cccc2c1ncc1ccccc12.Cl
7.33 and 7.23 | CN(C)CCNC(=O)c1cccc2c1nc(-c1ccc(I)cc1)c1ccccc12.Cl.Cl
7.04 and 6.76 | CN(C)CCNC(=O)c1cccc2c1nc(-c1ccc(Br)cc1)c1ccccc12
6.24 and 6.36 | CN(C)CCNC(=O)c1cccc2c1nc(-c1ccc(NS(C)(=O)=O)cc1)c1ccccc12.Cl.Cl

SMILES | Log K
CN(C)CCNC(=O)c1cccc2c1nc(-c1ccc(N)cc1)c1ccccc12 | 6.29 and 6.57
CN(C)CCCNC(=O)c1cccc2c1nc(-c1ccccc1)c1ccccc12.Cl.Cl | 6.5 and 6.11
CN(C)CCNC(=O)c1cccc2c1nc(-c1cccnc1)c1ccccc12.Cl.Cl.Cl | 6.35 and 6.21
CN(C)CCNC(=O)c1cccc2c1nc(-c1ccccn1)c1ccccc12.Cl | 5.69 and 5.77

From ChEMBL document CHEMBL1124080, “Potential antitumor agents. 55. 6-Phenylphenanthridine-4-carboxamides: a new class of DNA-intercalating antitumor agents” (J Med Chem, 1988)
